{"source": "ChEMBL document CHEMBL1145462", "about": "“In vivo pharmacodynamic activity of the glycopeptide dalbavancin” (Antimicrob Agents Chemother, 2007)", "key": {"Streptococcus pneumoniae [1]": {"test_system": "Streptococcus pneumoniae", "assay": "AUC/MIC ratio of Streptococcus pneumoniae 1199 infected neutropenic mouse thigh infection model at 0.40 mg/kg, ip administered every 24 hrs by static effect experiment", "format": "functional", "conditions": "dose 0.4 mg/kg; route intraperitoneal"}, "Streptococcus pneumoniae [2]": {"test_system": "Streptococcus pneumoniae", "assay": "AUC/MIC ratio of Streptococcus pneumoniae 1325 infected neutropenic mouse thigh infection model at 1.46 mg/kg, ip administered every 24 hrs by static effect experiment", "format": "functional", "conditions": "route intraperitoneal"}, "Staphylococcus aureus [3]": {"test_system": "Staphylococcus aureus", "assay": "AUC/MBC ratio of Staphylococcus aureus ATCC 25923 infected neutropenic mouse thigh infection model at 160 mg/kg, ip administered every 72 hrs by static effect experiment", "format": "functional", "conditions": "route intraperitoneal"}, "Staphylococcus aureus [4]": {"test_system": "Staphylococcus aureus", "assay": "AUC/MBC ratio of Staphylococcus aureus 31005 infected neutropenic mouse thigh infection model at 67.7 mg/kg, ip administered every 72 hrs by static effect experiment", "format": "functional", "conditions": "route intraperitoneal"}, "Streptococcus pneumoniae [5]": {"test_system": "Streptococcus pneumoniae", "assay": "AUC/MIC ratio of Streptococcus pneumoniae 1293 infected neutropenic mouse thigh infection model at 0.55 mg/kg, ip administered every 24 hrs by 1-log killing experiment", "format": "functional", "conditions": "route intraperitoneal"}, "Staphylococcus aureus [6]": {"test_system": "Staphylococcus aureus", "assay": "AUC/MBC ratio of Staphylococcus aureus 33591 infected neutropenic mouse thigh infection model at 27.7 mg/kg, ip administered every 24 hrs by 1-log killing experiment", "format": "functional", "conditions": "route intraperitoneal"}, "Streptococcus pneumoniae [7]": {"test_system": "Streptococcus pneumoniae", "assay": "AUC/MIC ratio of Streptococcus pneumoniae 1396 infected neutropenic mouse thigh infection model at 0.61 mg/kg, ip administered every 72 hrs by 1-log killing experiment", "format": "functional", "conditions": "route intraperitoneal"}, "Staphylococcus aureus [8]": {"test_system": "Staphylococcus aureus", "assay": "AUC/MIC ratio of Staphylococcus aureus 31005 infected neutropenic mouse thigh infection model at 94.6 mg/kg, ip administered every 72 hrs by 1-log killing experiment", "format": "functional", "conditions": "route intraperitoneal"}, "Staphylococcus aureus [9]": {"test_system": "Staphylococcus aureus", "assay": "AUC/MBC ratio of Staphylococcus aureus 33591 infected neutropenic mouse thigh infection model at 93 mg/kg, ip administered every 72 hrs by 1-log killing experiment", "format": "functional", "conditions": "route intraperitoneal"}, "Staphylococcus aureus [10]": {"test_system": "Staphylococcus aureus", "assay": "AUC/MBC ratio of Staphylococcus aureus 307109 infected neutropenic mouse thigh infection model at 34 mg/kg, ip administered every 72 hrs by 1-log killing experiment", "format": "functional", "conditions": "route intraperitoneal"}, "Staphylococcus aureus [11]": {"test_system": "Staphylococcus aureus", "assay": "AUC/MIC ratio of Staphylococcus aureus 33591 infected neutropenic mouse thigh infection model at 33.5 mg/kg, ip administered every 24 hrs by 2-log killing experiment", "format": "functional", "conditions": "route intraperitoneal"}, "Staphylococcus aureus [12]": {"test_system": "Staphylococcus aureus", "assay": "AUC/MBC ratio of Staphylococcus aureus ATCC 25923 infected neutropenic mouse thigh infection model at 60 mg/kg, ip administered every 24 hrs by 2-log killing experiment", "format": "functional", "conditions": "route intraperitoneal"}, "Streptococcus pneumoniae [13]": {"test_system": "Streptococcus pneumoniae", "assay": "AUC/MIC ratio of Streptococcus pneumoniae 1199 infected neutropenic mouse thigh infection model at 0.99 mg/kg, ip administered every 72 hrs by 2-log killing experiment", "format": "functional", "conditions": "route intraperitoneal"}, "Staphylococcus aureus [14]": {"test_system": "Staphylococcus aureus", "assay": "AUC/MIC ratio of Staphylococcus aureus 307109 infected neutropenic mouse thigh infection model at 37 mg/kg, ip administered every 72 hrs by 2-log killing experiment", "format": "functional", "conditions": "route intraperitoneal"}, "Staphylococcus aureus [15]": {"test_system": "Staphylococcus aureus", "assay": "AUC/MBC ratio of Staphylococcus aureus ATCC 25923 infected neutropenic mouse thigh infection model at 214 mg/kg, ip administered every 72 hrs by 2-log killing experiment", "format": "functional", "conditions": "route intraperitoneal"}, "Staphylococcus aureus [16]": {"test_system": "Staphylococcus aureus", "assay": "AUC/MBC ratio of Staphylococcus aureus Smith infected neutropenic mouse thigh infection model at 148 mg/kg, ip administered every 72 hrs by 2-log killing experiment", "format": "functional", "conditions": "route intraperitoneal"}, "Streptococcus pneumoniae [17]": {"test_system": "Streptococcus pneumoniae", "assay": "AUC/MIC ratio of Streptococcus pneumoniae 1293 infected neutropenic mouse thigh infection model at 1.01 mg/kg, ip administered every 72 hrs by static effect experiment", "format": "functional", "conditions": "route intraperitoneal"}, "Streptococcus pneumoniae [18]": {"test_system": "Streptococcus pneumoniae", "assay": "AUC/MIC ratio of Streptococcus pneumoniae ATCC 10813 infected neutropenic mouse thigh infection model at 0.71 mg/kg, ip administered every 72 hrs by static effect experiment", "format": "functional", "conditions": "route intraperitoneal"}, "Streptococcus pneumoniae [19]": {"test_system": "Streptococcus pneumoniae", "assay": "AUC/MIC ratio of Streptococcus pneumoniae ATCC 10813 infected neutropenic mouse thigh infection model at 1.54 mg/kg, ip administered every 24 hrs by 1-log killing experiment", "format": "functional", "conditions": "route intraperitoneal"}, "Staphylococcus aureus [20]": {"test_system": "Staphylococcus aureus", "assay": "AUC/MBC ratio of Staphylococcus aureus 31005 infected neutropenic mouse thigh infection model at 127 mg/kg, ip administered every 72 hrs by 2-log killing experiment", "format": "functional", "conditions": "route intraperitoneal"}, "[21]": {"assay": "AUC in bacterial pathogen-infected neutropenic Swiss ICR mouse thigh infection model at 40 mg/kg, ip", "format": "ADME, organism-based", "design": "dose 40 mg/kg, route intraperitoneal", "conditions": "in vivo", "how_it_was_run": "(§1)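 Thigh-infected neutropenic mice received single intraperitoneal doses (2.5, 5, 10, 20, 40, 80 mg/kg; 0.2 ml/dose). Blood was drawn by retroorbital aspiration from groups of three mice at 0.5, 1, 2, 4, 6, 24, 48, 72 and 96 h. Plasma levels were measured by microbiologic assay with Bacillus subtilis (detection limit 0.10 mg/liter). Noncompartmental analysis was used: half-life by linear least-squares regression, AUC by trapezoidal rule.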"}, "Serum": {"test_system": "Serum", "assay": "Protein binding in Staphylococcus aureus infected neutropenic mouse serum", "format": "ADME, organism-based", "conditions": "in vivo", "how_it_was_run": "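MICs for S. aureus ATCC 25923 and an MRSA strain were compared in broth, heat-treated (100°C, 30 min) 95% mouse serum and 95% serum ultrafiltrate, using arithmetic dilutions of 0.02 mg/liter per tube. Bound fraction = (MIC in serum − MIC in ultrafiltrate)/MIC in serum.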"}, "Streptococcus pneumoniae [22]": {"test_system": "Streptococcus pneumoniae", "assay": "Bactericidal activity against penicillin-susceptible Streptococcus pneumoniae ATCC 10813 infected neutropenic Swiss ICR mouse thigh infection model assessed as drug level causing 1-log reduction of bacterial count at 1.26 mg/kg, ip dosed every 36 hrs", "format": "functional", "conditions": "route intraperitoneal"}, "Streptococcus pneumoniae [23]": {"test_system": "Streptococcus pneumoniae", "assay": "Antibacterial activity against Streptococcus pneumoniae ATCC 10813 by microdilution method", "format": "functional", "how_it_was_run": "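MIC and MBC were determined by CLSI broth microdilution, in duplicate on at least two occasions. Staphylococci were grown in Mueller-Hinton broth and agar; pneumococci were plated on sheep blood agar.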"}, "Staphylococcus aureus [24]": {"test_system": "Staphylococcus aureus", "assay": "Antibacterial activity against methicillin-resistant Staphylococcus aureus by microdilution method", "format": "functional", "how_it_was_run": "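MICs in duplicate on at least two occasions by standard CLSI broth microdilution; S. aureus grown and quantified in Mueller-Hinton broth/agar.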"}, "[25]": {"assay": "Cmax in bacterial pathogen-infected neutropenic Swiss ICR mouse thigh infection model at 2.5 mg/kg, ip", "format": "ADME, organism-based", "design": "dose 2.5 mg/kg, route intraperitoneal", "conditions": "in vivo", "how_it_was_run": "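Single-dose serum PK in thigh-infected neutropenic mice; intraperitoneal dalbavancin (0.2 ml/dose) at 2.5–80 mg/kg. Blood from groups of three mice at 0.5–96 h by retroorbital aspiration; plasma level by Bacillus subtilis microbiologic assay (detection limit 0.10 mg/liter). Noncompartmental analysis; AUC by trapezoidal rule from mean concentrations, extrapolated to infinity.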"}, "[26]": {"assay": "Cmax in bacterial pathogen-infected neutropenic Swiss ICR mouse thigh infection model at 5 mg/kg, ip", "format": "ADME, organism-based", "design": "dose 5 mg/kg, route intraperitoneal", "conditions": "in vivo", "how_it_was_run": "as §1"}, "[27]": {"assay": "Cmax in bacterial pathogen-infected neutropenic Swiss ICR mouse thigh infection model at 10 mg/kg, ip", "format": "ADME, organism-based", "design": "dose 10 mg/kg, route intraperitoneal", "conditions": "in vivo", "how_it_was_run": "as §1"}, "Streptococcus pneumoniae [28]": {"test_system": "Streptococcus pneumoniae", "assay": "Bactericidal activity against penicillin-susceptible Streptococcus pneumoniae ATCC 10813 infected neutropenic Swiss ICR mouse thigh infection model assessed as drug level causing 1-log reduction of bacterial count at 2.3 mg/kg, ip dosed every 12 hrs", "format": "functional", "conditions": "route intraperitoneal", "how_it_was_run": "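Neutropenic mice (cyclophosphamide ip 150 mg/kg day −4, 100 mg/kg day −1, then every 48 h) received 0.1 ml log-phase inoculum per thigh under halothane. Intraperitoneal dalbavancin started 2 h later and was given for 6 days at q12h, q24h, q36h or q72h, two mice per regimen. Thigh CFU were counted at 144 h. Endpoint doses relative to start-of-therapy counts came from Hill-model nonlinear regression and are expressed per 24 h.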"}}, "data": [{"smiles": "CN[C@H]1C(=O)N[C@@H]2Cc3ccc(cc3)Oc3cc4cc(c3O[C@@H]3O[C@H](C(=O)O)[C@@H](O)[C@H](O)[C@H]3NC(=O)CCCCCCCCC(C)C)Oc3ccc(cc3Cl)[C@@H](O)[C@@H]3NC(=O)[C@H](NC(=O)[C@@H]4NC(=O)[C@@H](NC2=O)c2cc(cc(O)c2Cl)Oc2cc1ccc2O)c1ccc(O)c(c1)-c1c(O[C@H]2O[C@H](CO)[C@@H](O)[C@H](O)[C@@H]2O)cc(O)cc1[C@@H](C(=O)NCCCN(C)C)NC3=O", "note": "[DALBAVANCIN]", "values": [{"measurement": "RatioAUC/MIC", "setting": "Streptococcus pneumoniae [1]", "value": 16}, {"measurement": "RatioAUC/MIC", "setting": "Streptococcus pneumoniae [2]", "value": 29}, {"measurement": "Ratio", "setting": "Staphylococcus aureus [3]", "value": 66}, {"measurement": "Ratio", "setting": "Staphylococcus aureus [4]", "value": 112}, {"measurement": "RatioAUC/MIC", "setting": "Streptococcus pneumoniae [5]", "value": 21.7}, {"measurement": "Ratio", "setting": "Staphylococcus aureus [6]", "value": 58.3}, {"measurement": "RatioAUC/MIC", "setting": "Streptococcus pneumoniae [7]", "value": 4.3}, {"measurement": "RatioAUC/MIC", "setting": "Staphylococcus aureus [8]", "value": 325}, {"measurement": "Ratio", "setting": "Staphylococcus aureus [9]", "value": 76.6}, {"measurement": "Ratio", "setting": "Staphylococcus aureus [10]", "value": 12.9}, {"measurement": "RatioAUC/MIC", "setting": "Staphylococcus aureus [11]", "value": 157}, {"measurement": "Ratio", "setting": "Staphylococcus aureus [12]", "value": 69.3}, {"measurement": "RatioAUC/MIC", "setting": "Streptococcus pneumoniae [13]", "value": 35.3}, {"measurement": "RatioAUC/MIC", "setting": "Staphylococcus aureus [14]", "value": 121}, {"measurement": "Ratio", "setting": "Staphylococcus aureus [15]", "value": 88.1}, {"measurement": "Ratio", "setting": "Staphylococcus aureus [16]", "value": 122}, {"measurement": "RatioAUC/MIC", "setting": "Streptococcus pneumoniae [17]", "value": 14.1}, {"measurement": "RatioAUC/MIC", "setting": "Streptococcus pneumoniae [18]", "value": 1.4}, {"measurement": "RatioAUC/MIC", "setting": "Streptococcus pneumoniae [19]", "value": 8.7}, {"measurement": "Ratio", "setting": "Staphylococcus aureus [20]", "value": 217}, {"measurement": "AUC", "setting": "[21]", "value": 10600, "unit": "µg·h/mL"}, {"measurement": "Activity", "setting": "Serum", "value": 98.4, "unit": "%"}, {"measurement": "Activity", "setting": "Streptococcus pneumoniae [22]", "value": 1.53}, {"measurement": "MBC", "setting": "Streptococcus pneumoniae [23]", "value": 0.03, "unit": "µg/mL"}, {"measurement": "MIC", "setting": "Streptococcus pneumoniae [23]", "value": 0.03, "unit": "µg/mL"}, {"measurement": "MBC", "setting": "Staphylococcus aureus [24]", "value": 0.25, "unit": "µg/mL"}, {"measurement": "MIC", "setting": "Staphylococcus aureus [24]", "value": 0.06, "unit": "µg/mL"}, {"measurement": "Cmax", "setting": "[25]", "value": 7400, "unit": "ng/mL"}, {"measurement": "Cmax", "setting": "[26]", "value": 29000, "unit": "ng/mL"}, {"measurement": "Cmax", "setting": "[27]", "value": 34800, "unit": "ng/mL"}, {"measurement": "Activity", "setting": "Streptococcus pneumoniae [28]", "value": 2.8}]}]}
